# Source: PubChem BioAssay (several laboratories)
# Yeast growth inh: chemicals that inhibit yeast BB579 growth in restrictive medium (lifespan-shortening candidates) | S. cerevisiae BB579 growth, OD615, 48 h | inhibition, % at 10 µM | hit rate 0.51% among 140,000 | AID 804;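 active = inhibition above a set limit, 3 SD over the mean compound inhibition, cut at about 44% in these data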
#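 controls = amphotericin B 10 µg/mL, positive | assay system = DeaD yeast strain BB579 | schedule = 48 h compound exposure at 30 °C after 4 h preincubation | detection = OD615 turbidity measurement | medium = restrictive CSMM-D medium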
# Yeast life ext: extends the lifespan of yeast. hit rate 0.68% among 130,000. inhibition of the nicotinamide effect, % at 10 µM. S. cerevisiae growth with nicotinamide, OD615; deaD strain in restrictive glucose medium;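 active = inhibition above a set limit, placed 3 SD over the median of all compounds, cut at about 26% in these data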;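 also: 0% = nicotinamide-treated wells and 100% = cells grown without nicotinamide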
#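 assay system = DeaD-strain S. cerevisiae | buffer or medium = restrictive glucose medium | reagent = 1.5 mM nicotinamide | compound = 10 µM single point, 0.25% DMSO | incubation = 48 h compound exposure at 30 °C, humidified | signal = OD615 measurement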
# RAM inhibit: inhibitors of the yeast RAM network. S. cerevisiae dse1pr::URA3 reporter, 5-FOA growth OD615, 2 d; analog-sensitive cbk1-as2 kinase mutant strain. inhibition, % at 50 µM. hit rate 1.8% among 190,000. AID 868;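 active = inhibition above a set limit, 3 SD over mean compound inhibition, cut at about 8.4% in these data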;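 also: 0% = DMSO-only wells with no growth and 100% = 10 µM 1-NA-PP1 full growth; inhibition rescues growth on 5-FOA so higher OD means more RAM inhibition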
# Insulin prom inh: TRM-6 insulin promoter activity inhibition. TRM-6 cells, insulin promoter-eGFP reporter, imaging; reporter expression induced with tamoxifen. inhibition, % at 2 µM. hit rate 0.9% among 130,000. AID 1273;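 active = inhibition above the mean plus 3 SD, with well images judged a real hit on visual review, cut at about 60% in these data, passing the limit was not always enough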
# Ins promoter up: MIN6 insulin promoter up-regulation. MIN6 insulin promoter-GFP reporter, high-content imaging; active compounds read high. z-score at 5 µM. hit rate 0.3% among 190,000;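 active = z-score above 3 at 5 µM with at least 500 cells counted in the well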
# Starred values were filed as active, the others as inactive; · = not tested or not shown. Shown are actives, neighbours in structure and some others; about 3.1% of the full set was active somewhere.
SMILES,Yeast growth inh,Yeast life ext,RAM inhibit,Insulin prom inh,Ins promoter up
Cc1nc(-c2ccc(S(=O)(=O)NCC3CCN(C(=O)OC(C)(C)C)CC3)s2)cs1,·,·,·,·,0.37
O=C(NCCO)c1ccc(Oc2ccc(C(F)(F)F)cc2[N+](=O)[O-])cc1,·,·,1,0,0.18
N#C/C(C(=O)c1ccccc1)=C1/SC=C(N)N1c1ccccc1,-25,12,1,-294,6*
CC(=O)n1nc(-c2ccc(Cl)cc2)nc1NCc1ccco1,7,-9,2,14,·
CCOc1ccccc1OCCOc1ccccc1OC(C)C,12,-8,18*,-42,-1
Cc1cccc(Cn2cc(/C=C/[N+](=O)[O-])c3ccccc32)c1,-32,25,11*,25,0.55
Cc1ccc(C(=O)NN2C(=O)C3C(C2=O)C2C=CC3C23CC3)cc1 (configuration not stated),·,·,0,-24,-1
CC(OC(=O)Cc1n[nH]c(=O)c2ccccc12)C(=O)Nc1cccc([N+](=O)[O-])c1 (configuration not stated),·,·,2,·,0.19
CCc1ccc2[nH]c3nc(C)cc(C)c3c(=O)c2c1,-7,-2,3,81*,-0.35
CCc1cc2cc3c(cc2nc1SCC(=O)Nc1cc(OC)c(OC)cc1C(=O)O)OCO3,·,·,9.5*,6,-0.58
O=C(O/N=C\c1ccc(N2CCCCC2)c([N+](=O)[O-])c1)c1cccc(Cl)c1,-48,-5,11*,·,-0.46
Cc1ccc(NC(=O)CCC(=O)OCC(=O)c2ccc(Oc3ccc([N+](=O)[O-])cc3)cc2)cc1C,-11,-3,11*,-49,0.19
COc1ccccc1/C=N\Nc1ccccc1[N+](=O)[O-],·,·,·,·,-0.01
c1ccc(C2Oc3ccccc3C3CC(c4cccs4)=NN32)cc1 (configuration not stated),5,3,0,·,·
N/C(Cc1ccc(Cl)cc1)=N\OC(=O)c1cccc2ccccc12,99*,-11,1,-57,0.96
CC1CCN(c2nnc(N3CCC(C)CC3)c3ccccc23)CC1,·,·,1,·,-0.23
CC1=CC(C)(C)N(S(=O)(=O)c2ccc(C)cc2)c2ccccc21,-37,12,8.7*,18,-1.6
Clc1cc(Cl)cc(C2=NCCC(c3ccccc3)O2)c1 (configuration not stated),-28,-8,2,-15,0.05
Cc1cc(C)cc(NC(=O)/C=C/c2ccc([N+](=O)[O-])s2)c1,-20,8,4,·,6*
O=C(Nc1ccccc1-c1nnc(SCc2ccc(Cl)cc2Cl)o1)c1ccccc1,-21,-4,10*,·,-0.37
CCOc1ccc(NC(=S)N2CCn3c(nc4ccccc43)C2)cc1,·,·,2,·,-0.32
O=C1NCCCC1C(=O)N/N=C/c1cccc(Cl)c1 (configuration not stated),·,·,·,·,-0.05
CNC(=S)NNC(=O)c1sc2cc(C(F)(F)F)cnc2c1-c1cccnc1,·,·,0,0,-0.99
O=C(O)[C@H]1CCCC[C@H]1C(=O)NCCNC(=O)[C@@H]1CCCC[C@@H]1C(=O)O,-47,1,1,100*,0.51
Cn1c(=O)c([N+](=O)[O-])c(NCc2ccc3c(c2)OCO3)c2ccccc21,·,·,·,·,-0.05
SMILES,Yeast growth inh,Yeast life ext,RAM inhibit,Insulin prom inh,Ins promoter up
O=C(O)COc1ccc(/C=N/NC(=O)c2ccc(-c3csc(Nc4ccc(Cl)cc4)n3)cc2)cc1,·,·,·,·,-1.1
O=[N+]([O-])c1ccc(-c2cnc(SC(c3ccccc3)c3ccccc3)[nH]2)cc1,-34,-2,9.5*,·,-1
FC(F)(F)c1cc(-c2ccco2)nc(-n2nc(C(F)(F)F)cc2C2CC2)n1,-9,-19,9.1*,-7,-0.36
CC(C)C(=O)Nc1ccc2nn(-c3ccccc3)nc2c1,·,·,1,·,-0.05
CCOC(=O)Cn1cc(/C=C/[N+](=O)[O-])c2ccccc21,·,·,3,-21,0.07
C[C@@H](C(=O)NCc1ccc(S(C)(=O)=O)cc1)[C@H]1C[C@]1(C)[C@H](NC(=O)OCc1ccccc1)c1ccccc1,-23,3,9.2*,-27,-1.4
CN(C)c1cccc(C(=O)OCCNC(=O)c2cccc(S(=O)(=O)N3CCOCC3)c2)c1,·,·,·,·,0.42
Cc1nn(Cc2c(Cl)cccc2Cl)c(Cl)c1/C=N/NC(=O)c1cccnc1,-20,8,1,20,-0.03
COc1ccc(C2C3=C(CCCC3=O)Nc3nc(SCc4ccc(C(=O)O)cc4)nn32)cc1OC (configuration not stated),-55,-7,8.8*,·,-0.93
Cc1ccc2nc(-c3ccc(NS(C)(=O)=O)cc3)cc(-c3ccccc3)c2c1,90*,-30,-2,3,2.4
CN(C)S(=O)(=O)c1cccc(NC(=O)COC(=O)c2ccc(Br)o2)c1,-6,-11,0,11,1.1
CCOc1ccccc1C(=O)Nc1ccccc1-c1ccccc1,-25,-3,9.6*,3,-0.36
Cc1cc(C)nc(N2CCCC(C(=O)NC(C)C)C2)n1 (configuration not stated),·,·,2,·,0.36
Cc1cc(C)c2c(N)c(C(=O)c3ccc(Cl)cc3)sc2n1,-28,-5,1,72*,-1.1
CCOC(=O)c1c(-c2ccc(OC)cc2)csc1/N=C/C1=C(O)CCCC1=O,-21,-4,6,33,-0.07
Cn1c2c(c(=O)n(C)c1=O)C(C(F)(F)F)(C(F)(F)F)N=C(CCC1CCCCC1)N2,-14,3,1,-19,-2.2
CCCN1C(=O)/C(=C/c2ccncc2)SC1=S,-48,54*,1,7,0.88
CC(=O)c1ccc(N2CCN(C(=O)CCCc3nc4ccccc4s3)CC2)cc1,-34,2,9.3*,22,1
CC(C)(C)[C@@H]1C=C(C(=O)NCc2ccccc2)O[C@H](OCc2ccc(CO)cc2)C1,·,·,4,·,0.67
O=S(=O)(/C=C/c1ccccc1)NC1CCCCCCC1,-46,27*,2,-23,-0.37
Cc1nc(CN2CCN(C(=O)c3ccc(C(C)(C)C)cc3)CC2)cs1,-20,-11,1,·,1.5
CC(C)c1ccc(C2C3CSCC=C3C(C#N)=C(N)C2(C#N)C#N)cc1 (configuration not stated),-27,29*,1,-3,·
COc1ccc(C(=O)Oc2cccc3cccnc23)cc1[N+](=O)[O-],·,·,-1,·,-0.01
O=C(O)c1cc2c([nH]c1=O)CCCC2,-30,-10,2,48,-0.13
CC(C)c1nc2cc3ccccc3cc2[nH]1,-61,-11,2,86*,0.51
CC(C)(C)C(=O)COC(=O)c1cc(-c2cccnc2)nc2ccccc12,·,·,-1,·,0.32
CC(=O)OC(C(=O)NCc1ccc(F)cc1)c1ccccn1 (configuration not stated),-17,-16,0,24,3.9*
NC(=S)NNC(=O)COc1ccccc1O,·,·,·,·,-0.12
